# EBV gp42 block = Epstein-Barr virus gp42 inhibitors, primary screen, biochemical, uHTS, fluorescence polarization. 0.42% of 220,000 active. Fluorescence polarization binding assay, mP read-out. AID 1085, 2008. inhibition, % (tested at 21.74 µM); in the data active = inhibition above about 50%
# Target sequence (Q1HVG2 whole entry, looked up): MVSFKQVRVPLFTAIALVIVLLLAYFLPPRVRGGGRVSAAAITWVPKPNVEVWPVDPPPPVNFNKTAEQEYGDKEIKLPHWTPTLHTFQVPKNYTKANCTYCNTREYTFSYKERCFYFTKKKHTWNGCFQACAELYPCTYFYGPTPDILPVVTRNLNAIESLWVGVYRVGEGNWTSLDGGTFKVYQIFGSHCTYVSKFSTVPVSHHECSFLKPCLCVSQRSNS
# RBBP9 inhibitor = human RBBP9 inhibitors, primary screen, biochemical, fluorescence polarization, FP-Rh probe, HTS; 0.2% of 220,000 active; recombinant RBBP9; Serine hydrolase RBBP9 (Homo sapiens), O75884; inhibition, % at 7.94 µM;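 active = inhibition above the campaign mean of all tested compounds plus 3 SD, cut at about 14% in these data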;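 note: plate controls were DMSO wells with RBBP9 for no effect and wells lacking RBBP9 protein for full effect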
# Target sequence (O75884 whole entry, looked up): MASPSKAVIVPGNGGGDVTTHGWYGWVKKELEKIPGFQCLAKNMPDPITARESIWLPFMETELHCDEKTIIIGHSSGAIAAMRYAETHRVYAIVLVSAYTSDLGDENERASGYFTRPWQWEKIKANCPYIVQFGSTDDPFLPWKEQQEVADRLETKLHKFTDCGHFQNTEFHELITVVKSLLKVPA
#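 Controls: DMSO-treated enzyme wells and wells lacking RBBP9 | Material: RBBP9 protein | Technique: Fluorescence polarization | Replication: Single well per compound, no replicates | Buffer or medium: Tris-NaCl-Pluronic buffer, pH 8.0 | Timing: 30 min compound preincubation, 45 min probe labeling, 25 °C | Read-out basis: Percent inhibition from mP, scaled between DMSO and no-protein wells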
# Mcl1-Bid inh = Mcl-1/Bid binding inhibitors, primary screen, biochemical, TR-FRET, 1536-well | TR-FRET Mcl-1/Bid-Dy647 peptide binding | inhibition, % at 21.7 µM | 0.97% of 220,000 active | Induced myeloid leukemia cell differentiation protein Mcl-1 (Homo sapiens), Q07820;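 active = compounds that cut the binding signal by more than half at the single screening dose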;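 note: His-tagged Mcl-1 with europium anti-His antibody binding Bid BH3 peptide; 0% = Mcl-1 plus peptide wells and 100% = peptide-only wells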
# Mcl1-Noxa inh = Mcl-1/Noxa binding inhibitors, primary screen, biochemical, TR-FRET, 1536-well | inhibition, % at 21.7 µM | 1.5% of 220,000 active | Induced myeloid leukemia cell differentiation protein Mcl-1 (Homo sapiens), Q07820 | AID 1022, 2008 | TR-FRET Mcl-1/Noxa peptide binding, 2 h;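 active = compounds that cut the protein-peptide binding signal by more than 50% relative to plate controls in a single-dose test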;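 note: His-tagged Mcl-1 with rhodamine Noxa BH3 peptide and terbium anti-His antibody; 0% = Mcl-1 plus Noxa peptide wells and 100% = peptide-only wells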
# Bim-Mcl-1 = inhibitors of Bim peptide binding to Mcl-1, primary screen, biochemical, bead-based flow cytometry, multiplex; 0.1% of 190,000 active; Induced myeloid leukemia cell differentiation protein Mcl-1 (Homo sapiens), Q07820; Bim peptide-Mcl-1 binding; AID 1009, 2008; inhibition, % at 10 µM; in the data active = inhibition above about 40%;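 note: 0% = no compound tracer wells and 100% = peptide blocker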
# MCL1-BIM inh = inhibitors of MCL1 binding to BIM-BH3, primary screen, biochemical, fluorescence polarization; GST-MCL1 / FITC-Bim-BH3 fluorescence polarization; inhibition, % at 10.9 µM; 0.68% of 320,000 active;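 active = inhibition above the mean inhibition of all tested compounds plus 3 SD, set per campaign, cut at about 40% in these data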;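 note: 0% = DMSO wells and 100% = unlabeled Bim-BH3 peptide control; higher means more loss of mP so more displacement of Bim peptide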
# Active calls of the source: *; x = no result shown. Only some compounds are listed: those with a hit (about 2.2% of all), similar ones and a draw of the others.
SMILES,EBV gp42 block,RBBP9 inhibitor,Mcl1-Bid inh,Mcl1-Noxa inh,Bim-Mcl-1,MCL1-BIM inh
COC(=O)CN1C(=S)N(c2ccc(OC)cc2)C(=O)/C1=C/c1ccc(N2CCOCC2)cc1,75*,-3,-42,6,0,-163
O=S(=O)(NCc1ccccc1)c1ccc(Cl)cc1,-33,-1,-18,-24,-6,9
CC(C)c1nnc(NC(=O)c2ccc3c(c2)OCO3)s1,1,0,-3,18,0,-1
O=c1c2cc(N3CCOCC3)ccc2[nH]c(=S)n1Cc1cccc(Cl)c1,-8,-12,-23,25,-3,29
CCOc1ccccc1NC(=O)/C=C/C(N)=O,-9,6,17,98*,-4,2
CN(C(=O)c1cc(COc2ccc(F)cc2Cl)on1)C1CCCc2ccccc21 (configuration not stated),x,x,x,x,x,0
O=[N+]([O-])c1ccc(Cl)c2c1C1C=CCC1C(c1ccccn1)N2 (configuration not stated),-5,1,-49,-3,2,36
CCOc1ccc(NC(=O)Nc2cc(C(C)C)ccc2C)cc1,0,-7,-57,-10,x,x
S=c1nc(-c2cc(Cl)ccc2Cl)[nH][nH]1,0,-5,58*,50,0,34
CCOC(=O)c1c(C)oc2c1cc(O)c1ccccc12,-11,2,-23,14,-1,-1
COc1cc(Cl)c(NC2=CC(=O)C(=O)c3ccccc32)c(OC)c1,x,x,x,x,x,16
O=C(NC1CCCCC1)C(c1ccc2ncccc2c1)N(Cc1ccccc1)C(=O)c1ccc2c(c1)OCCO2 (configuration not stated),4,2,86*,61*,0,2
Nc1ccccc1NC(=O)c1ccccc1,-6,3,-25,3,-3,0
CSCCC(NC(=O)COc1ccccc1)C(=O)N1CCCCCC1 (configuration not stated),x,x,x,x,x,0
Cn1c(-c2ccccc2)c(C(=O)CCl)c2ccccc21,-10,4,-23,70*,0,x
CC(=O)Cc1nsc(NC(=O)c2ccc(-c3cc(C(F)(F)F)ccc3Cl)o2)n1,-10,-8,68*,6,-3,5
C=CCNc1sc(C(=O)c2ccccc2)c(N)c1-c1nc2ccccc2s1,-22,3,-62,36,-3,15
COCCn1c(=NC(=O)/C=C/c2ccccc2Cl)sc2cc(NC(C)=O)ccc21,-3,-18,28,20,-3,4
O=C(Nc1ccc(C2=NCCN2)cc1)c1ccc(Cl)c(C(=O)Nc2ccc(C3=NCCN3)cc2)c1,-1,-10,0,57*,x,-5
Cc1ccc([C@@H]2[C@@H]3C(=O)N(C)C(=O)[C@@H]3[C@]3(C)C(=O)N(Cc4ccc(-c5ccccc5)cc4)CC(=O)N23)o1,x,x,x,x,x,8
O=C(Nc1ccc2c(c1)OCO2)c1cc2ncc(Br)cn2n1,3,-3,-58,58*,3,x
COc1ccc(C2C(C(C)=O)=C(C)N=c3s/c(=C\c4cc(C)n(C)c4C)c(=O)n32)c(OC)c1 (configuration not stated),92*,-5,-133,-2,1,-78
CCCn1c(NCc2ccco2)nc2c1c(=O)n(C)c(=O)n2C,-8,-1,-37,5,-2,0
O=C(NC1=NCCS1)c1cc(-c2cccs2)nc2ccccc12,-24,0,-93,8,x,-9
COc1cccc(Nc2ncccc2C(=O)NCc2ccccc2)c1,68*,-1,-34,-4,-13,x
SMILES,EBV gp42 block,RBBP9 inhibitor,Mcl1-Bid inh,Mcl1-Noxa inh,Bim-Mcl-1,MCL1-BIM inh
O=c1c(Cl)c(N/N=C/c2ccc(Br)cc2)cnn1-c1ccccc1,2,-11,63*,52*,-3,-1
COc1ccc(CN2C(=O)Cc3c2nc(N)c2c(N)nc(N4CCOCC4)c(C#N)c32)cc1,10,2,-107,36,x,47*
CC(=O)Nc1cccc(NC(=O)Nc2ccc(C(C)=O)cc2)c1,6,9,94*,10,0,3
CC12CCC(=O)N1C(C(=O)Nc1nc(-c3cc(F)ccc3F)cs1)CS2 (configuration not stated),x,x,x,x,x,-9
Cc1[nH]c2ccccc2c1/C=N/NC(=O)C1CC1(c1ccccc1)c1ccccc1 (configuration not stated),-54,-5,-4,8,-3,-11
Cc1ccc2nc(-c3ccc(NC(=O)CCN4C(=O)c5ccccc5C4=O)cc3)sc2c1,-36,3,56*,49,-2,-7
COc1ccc(CNS(=O)(=O)c2cc3c4c(c2)C(C)C(=O)N4CCC3)cc1 (configuration not stated),x,x,x,x,x,0
N=C(N)c1ccc(Cl)cc1,-9,-5,-17,16,0,5
CCOC(=O)C1(Cc2cccc(Cl)c2)CCCN(C(=O)C(C)(C)C)C1 (configuration not stated),x,x,x,x,x,-3
Cc1ccccc1SCC(=O)OCC(=O)Nc1ccc(N(C)C)cc1,13,-12,-6,61*,1,4
COc1cc(-c2nc3cnccn3c2Nc2ccccc2)ccc1O,-10,-2,-20,55*,0,2
CC(=O)Nc1ccc(NC(=S)NC(=O)/C=C/c2ccc(Cl)cc2)cc1,-5,11,7,-8,-1,3
O=C(c1ccc2c(c1)OCCO2)C1CCN(C(=O)Nc2ccccc2F)CC1,x,x,x,x,x,5
COc1cccc(/C=N/n2c(CO)nc3ccccc32)c1OC,-3,-12,-33,6,-1,0
COC(=O)c1sc(N2C(=O)c3oc4ccccc4c(=O)c3C2c2cccc(O)c2)nc1C (configuration not stated),36,-11,58*,18,x,5
Cc1c(C(=O)O)c(C(=O)O)nc2ccc(N3CCOCC3)cc12,-12,-2,-30,15,0,1
CC(NC(=O)Cn1cc(C(F)(F)F)ccc1=O)c1ccc(F)cc1 (configuration not stated),-10,-6,-14,7,0,6
Cn1c(=O)c(C(=O)COC(=O)c2cc(C3CC3)nc3ccccc23)c(N)n(Cc2ccccc2)c1=O,-19,-14,-8,3,-1,-29
COc1cc2c(cc1OC)-c1cc(NC3CCCCCCC3)nc(=O)n1CC2,4,2,100*,18,15,6
CN(C)C(=O)N1CCC(C(=O)NC2CCCCCCC2)CC1,8,-10,-12,4,67*,6
COC(=O)c1c(NC(=O)Cc2cccs2)sc2c1CCCC2,11,8,22,80*,-6,15
COc1ccc(OC)c(-n2c(N)c(C(=O)NCC3CCCO3)c3nc4ccccc4nc32)c1 (configuration not stated),10,1,93*,15,0,x
CCN1CCCc2cc(CN(CCN3CCOCC3)C(=S)Nc3cccc(OC)c3)ccc21,4,-3,-93,60*,1,26
CCOC(=O)C1CCN(CC(=O)N2C(C)CCCC2C)CC1 (configuration not stated),-19,-6,65*,30,-1,-4

# Bioassay records as filed in PubChem BioAssay.
